The record followed here is ChEMBL document CHEMBL2434944, “Novel acetamidothiazole derivatives: synthesis and in vitro anticancer evaluation” (Eur J Med Chem, 2013).

One test relates to MOLT-4. Kind of test: Growth inhibition of human MOLT4 cells assessed as cell growth at 10^-5 M after 48 hrs by sulforhodamine B assay relative to control. Format: functional. To be noted: MOLT-4, 48 h, read-out: Activity. The method, boiled down:
(§1)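 NCI-60 single-dose screen at 10^-5 M. Cells grown in RPMI 1640 with 5% FBS and 2 mM L-glutamine, plated at 5,000–40,000 cells/well according to doubling time, and preincubated 24 h at 37°C, 5% CO2. Compound dissolved in DMSO and added. Exposure 48 h. Adherent cells fixed with cold TCA (10% final), suspension cells with 16% final TCA. Read-out is 0.4% SRB staining, dye solubilised in 10 mM Tris, absorbance at 515 nm. Percent growth is calculated against the time-zero plate and untreated control.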

The subject of another test is NCI-H23. Kind of test: Growth inhibition of human NCI-H23 cells assessed as cell growth at 10^-5 M after 48 hrs by sulforhodamine B assay relative to control. Format: functional. The following applies: NCI-H23, 48 h, read-out: Activity. The procedure, abridged: as §1
The next test deals with MDA-MB-231. Kind of test: Growth inhibition of human MDA-MB-231 cells assessed as cell growth at 10^-5 M after 48 hrs by sulforhodamine B assay relative to control. The test is classed as functional. The following applies: MDA-MB-231, 48 h, read-out: Activity. The procedure, abridged:
as §1
In general terms: Sulforhodamine B stains cellular protein and so reports cell mass.

In the next test the test system is A549. Briefly: Growth inhibition of human A549 cells assessed as cell growth at 10^-5 M after 48 hrs by sulforhodamine B assay relative to control. Format: functional. The following applies: A549, 48 h, read-out: Activity. The method, boiled down: as §1
Another test relates to LOX IMVI. Briefly: Growth inhibition of human LOXIMVI cells assessed as cell growth at 10^-5 M after 48 hrs by sulforhodamine B assay relative to control. The test is classed as functional. To be noted: read-out: Activity. The procedure, abridged: as §1
The test system of a further test is OVCAR-8. Kind of test: Growth inhibition of human OVCAR8 cells assessed as cell growth at 10^-5 M after 48 hrs by sulforhodamine B assay relative to control. The test is classed as functional. To be noted: OVCAR-8, 48 h, read-out: Activity. The procedure, abridged: as §1
The test system of a further test is OVCAR-4. Briefly: Growth inhibition of human OVCAR4 cells assessed as cell growth at 10^-5 M after 48 hrs by sulforhodamine B assay relative to control. The test is classed as functional. The following applies: OVCAR-4, 48 h, read-out: Activity. The procedure, abridged: as §1
Test [1] can be described thus: Growth inhibition of human HCC2998 cells assessed as cell growth at 10^-5 M after 48 hrs by sulforhodamine B assay relative to control. Format: functional. The following applies: HCC 2998, 48 h, read-out: Activity. The method, boiled down:
as §1

For test [2], the target named is T1, Leukotriene A-4 hydrolase (Homo sapiens, UniProt P09960).
T1 sequence (P09960 whole entry): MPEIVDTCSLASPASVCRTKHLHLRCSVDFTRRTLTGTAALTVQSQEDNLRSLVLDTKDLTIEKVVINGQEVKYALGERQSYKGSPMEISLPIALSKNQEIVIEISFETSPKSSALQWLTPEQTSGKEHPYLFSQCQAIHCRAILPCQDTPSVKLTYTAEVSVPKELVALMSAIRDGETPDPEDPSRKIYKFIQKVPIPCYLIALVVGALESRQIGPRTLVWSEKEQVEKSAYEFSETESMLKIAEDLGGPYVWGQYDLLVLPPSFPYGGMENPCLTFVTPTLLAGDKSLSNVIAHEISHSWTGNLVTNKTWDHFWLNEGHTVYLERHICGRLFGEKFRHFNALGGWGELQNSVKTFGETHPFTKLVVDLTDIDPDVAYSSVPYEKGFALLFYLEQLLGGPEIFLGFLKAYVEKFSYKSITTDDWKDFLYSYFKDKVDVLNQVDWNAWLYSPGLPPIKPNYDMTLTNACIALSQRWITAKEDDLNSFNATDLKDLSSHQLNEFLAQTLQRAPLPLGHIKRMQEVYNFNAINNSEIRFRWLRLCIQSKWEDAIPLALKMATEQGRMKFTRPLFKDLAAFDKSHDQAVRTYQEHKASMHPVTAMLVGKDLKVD
Briefly: Inhibition of human leukotriene A-4 hydrolase.

The subject of a further test is UO-31. Briefly: Growth inhibition of human UO31 cells assessed as cell growth at 10^-5 M after 48 hrs by sulforhodamine B assay relative to control. Format: functional. The following applies: UO-31, 48 h, read-out: Activity. The procedure, abridged: (§2)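 NCI-60 single-dose screen, 10^-5 M final. Cells grown in RPMI 1640 with 5% FBS and 2 mM L-glutamine, seeded at 5,000–40,000 cells/well by doubling time. Preincubated 24 h at 37°C, 5% CO2. Compound in DMSO, diluted in medium with gentamicin, then 48 h exposure. Fixed with cold TCA, SRB stained, A515 read. Percent growth vs untreated control, time-zero plate corrected.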

A further test relates to IGROV-1. Kind of test: Growth inhibition of human IGROV1 cells assessed as cell growth at 10^-5 M after 48 hrs by sulforhodamine B assay relative to control. Format: functional. To be noted: IGROV-1, 48 h, read-out: Activity. The method, boiled down:
as §1

Test [3] has as its target Mitogen-activated protein kinase 1 (Homo sapiens, UniProt P28482). Briefly: Inhibition of human MAPK1.
The subject of the next test is 786-0. Briefly: Growth inhibition of human 786-0 cells assessed as cell growth at 10^-5 M after 48 hrs by sulforhodamine B assay relative to control. To be noted: 786-0, 48 h, read-out: Activity. The test is classed as functional. The procedure, abridged:
as §1

The next test concerns MDA-MB-435. Kind of test: Growth inhibition of human MDA-MB-435 cells assessed as cell growth at 10^-5 M after 48 hrs by sulforhodamine B assay relative to control. Format: functional. To be noted: MDA-MB-435, 48 h, read-out: Activity. The procedure, abridged:
as §1

For a further test, the system named is HOP-92. Briefly: Growth inhibition of human HOP92 cells assessed as cell growth at 10^-5 M after 48 hrs by sulforhodamine B assay relative to control. To be noted: HOP-92, 48 h, read-out: Activity. Format: functional. The method, boiled down: as §1
In the next test the test system is NCI-H522. Kind of test: Growth inhibition of human NCI-H522 cells assessed as cell growth at 10^-5 M after 48 hrs by sulforhodamine B assay relative to control. The test is classed as functional. The following applies: NCI-H522, 48 h, read-out: Activity. The procedure, abridged: as §1
The subject of a further test is HCT-116. Briefly: Growth inhibition of human HCT116 cells assessed as cell growth at 10^-5 M after 48 hrs by sulforhodamine B assay relative to control. To be noted: HCT-116, 48 h, read-out: Activity. Format: functional. The procedure, abridged:
as §1

The subject of the next test is MDA-MB-468. Kind of test: Growth inhibition of human MDA-MB-468 cells assessed as cell growth at 10^-5 M after 48 hrs by sulforhodamine B assay relative to control. The test is classed as functional. The following applies: MDA-MB-468, 48 h, read-out: Activity. The procedure, abridged:
as §1

The test system of another test is KM12. Kind of test: Growth inhibition of human KM12 cells assessed as cell growth at 10^-5 M after 48 hrs by sulforhodamine B assay relative to control. Format: functional. The following applies: KM12, 48 h, read-out: Activity. The method, boiled down: as §1
A further test deals with U-251. Briefly: Growth inhibition of human U251 cells assessed as cell growth at 10^-5 M after 48 hrs by sulforhodamine B assay relative to control. Format: functional. The following applies: U-251, 48 h, read-out: Activity. The method, boiled down:
as §2

Mitogen-activated protein kinase 1, sequence (P28482 whole entry): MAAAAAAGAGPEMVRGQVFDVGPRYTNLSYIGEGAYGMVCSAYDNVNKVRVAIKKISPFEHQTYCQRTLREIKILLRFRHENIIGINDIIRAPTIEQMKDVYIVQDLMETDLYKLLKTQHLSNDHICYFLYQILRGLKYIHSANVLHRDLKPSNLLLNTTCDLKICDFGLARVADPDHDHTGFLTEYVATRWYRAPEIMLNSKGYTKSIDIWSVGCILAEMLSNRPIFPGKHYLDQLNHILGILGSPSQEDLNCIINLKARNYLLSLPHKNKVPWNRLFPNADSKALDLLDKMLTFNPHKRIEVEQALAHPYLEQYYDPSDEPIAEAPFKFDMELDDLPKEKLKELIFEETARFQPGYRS

As to `Cc1ccc(-c2csc(=N)n2CC(=O)N2CCN(C)CC2)cc1`, the growth at 10 µM with MOLT-4 is 76.3%; with NCI-H23, 93.3%; with MDA-MB-231 it was 83.4%; with A549, 86.8%; in the test with LOX IMVI it was 89.1%; with OVCAR-8, 99.5%. The growth at 10 µM in the test on OVCAR-4 turned out to be 87.4%; in test [1], 103%; with UO-31, 83.1%; in the test on IGROV-1, 111%; in the test with 786-0, 101%; in the test on MDA-MB-435 it was 83.4%. In addition, the growth at 10 µM was determined as 62.8% with HOP-92; 80.6% with NCI-H522; 104% in the test with HCT-116; 98.6% in the test on MDA-MB-468; 104% in the test on KM12; 83.9% in the test with U-251. Also, the Ki – broadly, a measure of affinity in units of concentration, obtained from inhibition or displacement – in [2] amounted to 0.369 µM; in test [3] it was 1.89 µM.

As to `CN1CCN(C(=O)Cn2c(-c3ccc(Cl)cc3)csc2=N)CC1`, the growth at 10 µM with MOLT-4 is 75.1%; in the test on NCI-H23 it was 100%; with MDA-MB-231, 103%; in the test with A549, 90.1%; with LOX IMVI, 96.8%; in the test with OVCAR-8, 96.8%. Besides, the growth at 10 µM in the test on OVCAR-4 was determined as 90.5%; in test [1] it was 97.5%; in the test with UO-31, 89.2%; in the test on IGROV-1, 93.1%; with 786-0, 97%; in the test with MDA-MB-435, 92.2%. The growth at 10 µM in the test on HOP-92 was 77.6%; in the test on NCI-H522, 86.7%; with HCT-116, 94.4%; with MDA-MB-468, 96.8%; with KM12, 98.7%; in the test with U-251, 91.2%. The values for the inhibition constant Ki in [2] and in test [3] were 0.172 µM and 8.84 µM, respectively.

Take `Cc1ccc(-c2csc(=N)n2CC(=O)N2CCOCC2)cc1`: the growth at 10 µM in the test with MOLT-4 is 99.7%; with NCI-H23, 97.3%; in the test on MDA-MB-231, 98.4%; with A549, 94.1%; with LOX IMVI, 92.8%; with OVCAR-8 it was 108%. For the same molecule, the growth at 10 µM is 102% in the test on OVCAR-4; 98.9% in test [1]; 95.3% in the test with UO-31; 112% in the test on IGROV-1; 97.9% with 786-0; 87.2% with MDA-MB-435. Also, the growth at 10 µM turned out to be 68.3% in the test with HOP-92; 93% with NCI-H522; 101% in the test with HCT-116; 106% in the test on MDA-MB-468; 110% with KM12; 91.8% with U-251. Also, the Ki in test [2] is 3.56 µM; in [3], 9.78 µM.

Regarding `CN1CCN(C(=O)Cn2c(-c3ccccc3)csc2=N)CC1`, the growth at 10 µM with MOLT-4 amounted to 95.2%; in the test on NCI-H23, 90%; in the test on MDA-MB-231, 78.8%; with A549 it was 92%; in the test with LOX IMVI, 87.3%; in the test on OVCAR-8, 92.9%. Moreover, the growth at 10 µM with OVCAR-4 was 88.4%; in [1] it was 101%; in the test on UO-31, 78.8%; in the test on IGROV-1, 93.2%; in the test on 786-0, 101%; in the test on MDA-MB-435 it was 104%. For the same molecule, the growth at 10 µM in the test with HOP-92 was 73.8%; with NCI-H522, 82.3%; with HCT-116, 91.6%; with MDA-MB-468 it was 97.6%; in the test with KM12 it was 102%; in the test on U-251, 88.2%. Further, the values for the Ki in [2] and in [3] were 0.629 µM and 4.89 µM, respectively.

With `N=c1scc(-c2ccccc2)n1CC(=O)N1CCOCC1`, the growth at 10 µM with MOLT-4 was 95.2%; in the test with NCI-H23 it was 95.8%; in the test on MDA-MB-231 it was 95.1%; in the test on A549 it was 102%; in the test on LOX IMVI, 92%; in the test with OVCAR-8, 94.8%. For the same molecule, the growth at 10 µM in the test with OVCAR-4 was 97.3%; in test [1], 104%; in the test with UO-31, 58%; with IGROV-1, 86.7%; with 786-0, 102%; with MDA-MB-435, 101%. Besides, the growth at 10 µM was found to be 70% in the test on HOP-92; 94.2% in the test with NCI-H522; 98.6% in the test on HCT-116; 98.4% in the test on MDA-MB-468; 103% in the test on KM12; 95.1% in the test on U-251. In addition, the inhibitory constant (Ki) worked out at 8.65 µM in test [2] and 13.8 µM in test [3].

For the molecule `N=c1scc(-c2ccc(Cl)cc2)n1CC(=O)N1CCOCC1`, the growth at 10 µM with MOLT-4 was 69.2%; in the test with NCI-H23, 95.6%; with MDA-MB-231, 97.5%; in the test with A549, 84.6%; in the test with LOX IMVI it was 97.9%; in the test with OVCAR-8 it was 101%. Further, the growth at 10 µM with OVCAR-4 was 82.2%; in [1], 99.9%; in the test on UO-31, 86.1%; with IGROV-1, 90.4%; in the test with 786-0 it was 95.5%; in the test on MDA-MB-435, 84.6%. Besides, the growth at 10 µM in the test on HOP-92 is 81.8%; in the test on NCI-H522 it was 79.5%; in the test on HCT-116 it was 87.4%; in the test on MDA-MB-468 it was 95.5%; in the test on KM12 it was 106%; in the test with U-251, 88.3%. Further, the Ki in test [2] stood at 1.06 µM; in [3], 9.18 µM.
